Measurements as given in ChEMBL document CHEMBL5149983, “Scaffold-Hopping Strategy on a Series of Proteasome Inhibitors Led to a Preclinical Candidate for the Treatment of Visceral Leishmaniasis” (J Med Chem, 2021).
Converted amounts (≈) assume the structure as drawn. The source made the active and inactive calls.

Experiments:
[1] = Cytotoxicity against human THP-1 cells; assay type: toxicity, cell-based
[2] = Intrinsic clearance in mouse liver microsomes; assay type: ADME, Microsome
[3] = Genotoxicity against Salmonella typhimurium by Ames test; assay type: toxicity; conditions: salmonella enterica subsp. enterica serovar typhimurium
[4] = Solubility of the compound in FaSSIF at pH 6.5 measured after 4 hrs by HPLC-UV analysis; assay type: physicochemical; conditions: for solubility at 4 h: FaSSIF, pH 6.5
[5] = Inhibition of chymotrypsin activity of proteasome beta5 subunit in Leishmania donovani amastigotes infected in human THP-1 cells incubated for 96 hrs by INMAC assay; conditions: THP-1, 96 h, read-out: pEC50 (converted)
Leishmania donovani [6] = assay: Antileishmanial activity against amastigote stage of Leishmania donovani MHOM/ET/67/HU3 infected in BALB/c mouse assessed as reduction in parasitemia at 25 mg/kg, po bid for 10 days; assay type: functional, organism-based; conditions: time 10.0 day
Leishmania donovani [7] = assay: Antileishmanial activity against amastigote stage of Leishmania donovani MHOM/ET/67/HU3 infected in po dosed BALB/c mouse assessed as reduction in parasitemia administered twice a day for 10 days; assay type: functional; conditions: MHOM/ET/67/HU3, 240 h, time 10 day
[8] = Kinetic aqueous solubility of the compound by CLND method; assay type: physicochemical; conditions: buffer; read-out: Kinetic_solubility
[9] = Metabolic stability of the compound in human plasma assessed as parent compound remaining measured after 3 hrs; assay type: ADME, cell-free; conditions: read-out: Stability
[10] = Metabolic stability of the compound in mouse plasma assessed as parent compound remaining measured after 3 hrs; assay type: ADME, cell-free; conditions: read-out: Stability
[11] = Time during which drug concentration exceeds EC90 for inhibition of chymotrypsin activity of proteasome beta5 subunit in Leishmania donovani amastigotes infected in human THP-1 cells in NMRI mouse blood at 10 mg/kg, po by UPLC-MS/MS analysis; assay type: organism-based; conditions: in vivo
Summary of the method: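 Mice received a single 10 mg/kg oral dose, with a separate 3 mg/kg iv arm in the same PK study. Blood levels were followed over time, and time above the EC90 threshold was taken from the oral blood profile.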

[12] = Time during which drug concentration exceeds EC90 for inhibition of chymotrypsin activity of proteasome beta5 subunit in Leishmania donovani amastigotes infected in human THP-1 cells in NMRI mouse blood at 50 mg/kg, po by UPLC-MS/MS analysis; assay type: organism-based; conditions: in vivo
Summary of the method: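 Not measured directly. Time above EC90 at 50 mg/kg po was projected from the 10 mg/kg oral mouse blood profile, assuming exposure rises linearly with dose.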

THP-1 = conditions: Leishmania donovani, time 96.0 hrs

SMILES | CLH [2] [mL/min/g] | EC50 [1] [µM] | also measured
COc1ccc(NC(=O)N2CCCC2)cc1-c1cn2cc(N3CCOCC3)cnc2n1 | < 0.5 | > 50.1 | 
O=C(Nc1cccc(-c2nc3ccccc3o2)c1)c1ccco1 |  | > 50.1 | Activity [3]: Toxic
O=C(Nc1ccc(F)c(-c2cn3nc(N4CCOCC4)cnc3n2)c1)N1CCCC1 |  |  | solubility at 4 h [4]: 32 µM (≈ 13.2 µg/mL); Activity [3]: Toxic
O=C(Nc1cccc(-c2cc3ncc(-c4ccccc4)cn3n2)c1)N1CCCC1 |  | > 50.1 | 
O=C(Nc1cc(-c2cn3cc(N4CCOCC4)cnc3n2)ncn1)N1CCCC1 | < 0.5 | > 50.1 | 
O=C(Nc1cnnc(-c2cn3cc(N4CCOCC4)cnc3n2)c1)N1CCCC1 | < 0.5 | > 50.1 | 
O=C(Nc1cncc(-c2cn3cc(N4CCOCC4)cnc3n2)n1)N1CCCC1 | < 0.5 | > 50.1 | 
Cn1c(-c2cc(NC(=O)N3CCCC3)ccc2F)cc2cc(N3CCOCC3)cnc21 |  | > 50.1 | 
O=C(Nc1ccc(F)c(-c2ccn3c(N4CCOCC4)cnc3n2)c1)N1CCCC1 [GSK-3494245] | 0.8 | ≥ 63.1 | EC50 [5]: 1.58 µM; solubility at 4 h [4]: 440 µM (≈ 181 µg/mL); Activity [3]: Non-Toxic; Activity (Leishmania donovani [6]): Active; ED90 (Leishmania donovani [7]): 16 mg/kg; ED99 (Leishmania donovani [7]): 30 mg/kg
O=C(Nc1ccc(F)c(-c2cc3nc(N4CCOCC4)cnc3[nH]2)c1)N1CCCC1 |  | > 50.1 | 
O=C(Nc1nccc(-c2cn3cc(N4CCOCC4)cnc3n2)n1)N1CCCC1 | < 0.5 | > 50.1 | solubility ([4]; simulated gi fluid, pH 6.5, 4 h): > 2500 µM
O=C(Nc1cccc(-c2cc3cc(N4CCOCC4)nnc3o2)c1)N1CCCC1 |  | > 50.1 | 
O=C1CN(c2cnc3nc(-c4cc(NC(=O)N5CCCC5)ccc4F)ccn23)CCN1 |  | > 50.1 | 
O=C(Nc1cccc(-c2cn3cc(N4CCOCC4)cnc3n2)n1)N1CCCC1 | < 0.5 | > 50.1 | 
O=C(Nc1cccc(-c2cc3cc(-c4ccccc4)cnc3[nH]2)c1)N1CCCC1 |  | > 50.1 | 
CC(=O)N1CCN(c2cnc3nc(-c4cc(NC(=O)N5CCCC5)ccc4F)ccn23)CC1 |  | > 50.1 | 
O=C(Nc1cccc(-c2nc3ncccc3o2)c1)c1ccco1 | 24 | > 50.1 | EC50 [5]: 6.31 µM
O=C(Nc1ccc(F)c(-c2cn3ncc(N4CCOCC4)cc3n2)c1)N1CCCC1 |  | > 50.1 | 

The next lines start with results.

CLH [2] [mL/min/g] | SMILES | EC50 [1] [µM] | also measured
< 0.5 | O=C(Nc1ccc(F)c(-c2ccn3c(N4CCNCC4)cnc3n2)c1)N1CCCC1 | > 50.1 | 
0.7 | O=C(Nc1ccc(F)c(-c2nc3cc(N4CCOCC4)cnn3n2)c1)N1CCCC1 | > 50.1 | EC50 [5]: 0.794 µM; solubility at 4 h [4]: 182 µM (≈ 74.9 µg/mL)
2.7 | C[C@H]1CN(c2cnc3nc(-c4cc(NC(=O)N5CCCC5)ccc4F)ccn23)CCO1 |  | solubility kinetic [8]: ≥ 362 µM; EC50 [5]: 1.26 µM; solubility at 4 h [4]: 1320 µM (≈ 561 µg/mL)
< 0.5 | O=C(Nc1ccc(F)c(-c2nc3ncc(N4CCOCC4)cn3n2)c1)N1CCCC1 |  | 
3.3 | O=C(Nc1ccc(F)c(-c2cnn3c(-c4ccccc4)cnc3n2)c1)N1CCCC1 | > 50.1 | EC50 [5]: 1.26 µM; solubility at 4 h [4]: 3 µM (≈ 1.21 µg/mL)
< 0.5 | O=C(Nc1ccc(F)c(-c2cn3cc(N4CCOCC4)cnc3n2)c1)N1CCCC1 | > 50.1 | EC50 [5]: 0.631 µM; solubility at 4 h [4]: 15 µM (≈ 6.16 µg/mL); remaining at 3 h [9]: 100%; remaining at 3 h [10]: 100%; T>EC90 [11]: 2 h; T>EC90 [12]: > 6 h; Activity [3]: Toxic; pEC90 (THP-1): 5.7
1.8 | C[C@@H]1CN(c2cnc3nc(-c4cc(NC(=O)N5CCCC5)ccc4F)ccn23)CCO1 |  | solubility kinetic [8]: 345 µM (≈ 146 µg/mL); EC50 [5]: 1 µM; solubility at 4 h [4]: 1580 µM (≈ 670 µg/mL)
